Rpn11 block: inhibitors of human proteasome Rpn11; O00487; human 26S proteasome, Ub4-pepOG fluorescence polarization; 20S core pre-blocked with epoxomicin; inhibition, % at 20 µM; 0.59% of 360,000 active; AID 588493;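 active = inhibition at 20 µM, scaled to each plate's controls, above about 33%, limit read from the data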
Target sequence (O00487 whole entry, looked up): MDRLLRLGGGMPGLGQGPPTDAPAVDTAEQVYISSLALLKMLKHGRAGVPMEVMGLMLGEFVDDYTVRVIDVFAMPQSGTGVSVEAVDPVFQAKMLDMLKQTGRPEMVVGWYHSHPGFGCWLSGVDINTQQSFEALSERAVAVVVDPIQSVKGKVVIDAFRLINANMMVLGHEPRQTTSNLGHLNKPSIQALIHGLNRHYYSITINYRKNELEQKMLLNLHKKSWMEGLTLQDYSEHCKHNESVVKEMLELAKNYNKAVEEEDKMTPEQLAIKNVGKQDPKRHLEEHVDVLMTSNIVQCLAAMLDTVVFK
CSN deneddyl inh: blocks human CSN-mediated cullin deneddylation; Q92905; Purified CSN, SCF-Nedd8-OG deneddylation, fluorescence polarization; inhibition, % at 12.5 µM; 0.38% of 360,000 active; AID 651999;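 active = pattern-corrected inhibition above about 35%, with an unprinted fluorescence ratio check between 0.5 and 1.5, limit read from the data, passing the limit was not always enough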;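 note: 0% = enzyme with substrate and 100% = substrate without enzyme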
Target sequence (Q92905 whole entry, looked up, one chain of several): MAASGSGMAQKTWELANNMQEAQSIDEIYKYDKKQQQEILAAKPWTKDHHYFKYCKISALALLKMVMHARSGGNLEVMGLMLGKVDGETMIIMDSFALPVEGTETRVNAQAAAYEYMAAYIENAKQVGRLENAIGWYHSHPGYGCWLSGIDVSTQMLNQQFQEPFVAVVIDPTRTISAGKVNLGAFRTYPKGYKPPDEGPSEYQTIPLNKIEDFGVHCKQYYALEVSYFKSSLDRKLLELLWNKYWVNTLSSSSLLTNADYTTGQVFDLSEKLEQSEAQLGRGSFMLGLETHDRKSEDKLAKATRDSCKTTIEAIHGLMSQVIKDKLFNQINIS
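Assay system: purified human Csn5 enzyme expressed in HEK293T cells; measure: % inhibition; also added: SCFSkp2-Nedd8OG substrate at 10 nM final; technique: fluorescence polarization; times: reaction 90 min, room temperature; medium: Tris buffer pH 7.5, NaCl, DTT, Tween-20, trehalose, ovalbumin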
TPT1 inh: inhibitors of Candida albicans tRNA 2'-phosphotransferase TPT1 | recombinant caTPT1, FP RNA substrate dephosphorylation | inhibition, % at 5 µM | 0.81% of 300,000 active;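 active = inhibition above the mean of all tested compounds plus 3 SD, set per screening campaign, cut at about 24% in these data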;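 note: plate controls were DMSO alone for no effect and ferristatin control at 100 nM for full effect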
Xi reactivation: X-chromosome reactivation activator; AID 743238; XiGFP mouse fibroblasts, % GFP-positive cells imaging, 3 d; cells co-treated with 5-aza-dC sensitizer; scaled so ellipticine positive control = 100%; 0.055% of 360,000 active; activation, % at 7.58 µM;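 active = mean normalized replicate activation at least 10% and every replicate at or above 10%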;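 note: 0% = median of on-plate neutral control wells and 100% = ellipticine 6 µM median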
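Material: XiGFP fibroblasts, SV40-immortalized; Buffer or medium: DMEM containing 5-aza-dC; Compound dosing: single point; Times: 3 days compound exposure.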
aDG glyco up: alpha-DG glycosylation activation; Pro5-aDG cells, alpha-DG glycosylation AlphaScreen (IIH6); 0% Pro5, 100% B10-LARGE cell signal; activation, % at 10 µM; 0.22% of 360,000 active;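 active = activation of at least 8% versus controls, or a plate z-score of at least 8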;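 note: Pro5 are CHO cells carrying HIG-tagged alpha-DG that lacks glycosylation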
HNF4A DNA FP: change in binding of human HNF4 alpha to DNA | HNF4a-FITC DNA binding, fluorescence polarization, 1 h | activity change, % at 10 µM | P41235 | AID 1224865 | 0.3% of 360,000 active; in the data active = activity change above about 30%, passing the limit was not always enough
TPT1 inh confirm: confirmation of Candida albicans TPT1 inhibitors; shares compounds with TPT1 inh; recombinant caTPT1, fluorescence polarization, RNase T1 coupled; inhibition, % at 5 µM; 74% of 2,400 active;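 active = inhibition above the primary screen limit, the mean inhibition of all tested compounds plus 3 SD, cut at about 25% in these data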
RNase T1 counter: counter-screen for TPT1 inhibitors: inhibitors of Aspergillus oryzae RNase T1; shares compounds with TPT1 inh; RNase T1 cleavage, fluorescence polarization, 1536-well; inhibition, % at 5 µM; 83% of 2,400 active;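 active = inhibition above the solvent-only control well mean plus 3 SD, limit set per screening run, cut at about 23% in these data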;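 note: plate controls were DMSO wells with enzyme for no effect and wells without RNase T1 for full effect; inhibitors block cleavage so intact labeled substrate keeps polarization high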
Rpn11 inh conf: Rpn11 inhibition confirmation, single concentration. shares compounds with Rpn11 block. purified human 26S proteasome, Ub4-pepOG fluorescence polarization; proteasome pretreated with epoxomicin. inhibition, % at 20 µM. 29% of 1,900 active
MMP-2 inh: counter-screen for RPN11 inhibitors: inhibition of human MMP-2; shares compounds with Rpn11 block; inhibition, % at 20 µM; recombinant MMP-2, FRET peptide cleavage fluorescence; 4% of 1,900 active;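 note: human MMP-2 activated beforehand with APMA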
Thrombin FP: blocks bovine thrombin, flagging nonselective RPN11 hits; shares compounds with Rpn11 block; bovine thrombin cleavage of Ub4-pepOG, fluorescence polarization; inhibition, % at 20 µM; 13% of 1,900 active;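 active = mean inhibition at least 40% at 20 µM, or signal 3 deviations below plate average, so some actives read negative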;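 note: plate controls were thrombin with DMSO for no effect and buffer wells lacking thrombin for full effect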
An asterisk follows results filed as active; x = no result shown. Only some compounds are listed: those with a hit (about 1.3% of all), similar ones and a draw of the others. Cut-off read from the data, not from the text of the source, unless noted: active = inhibition above about 40%; inactive = the rest.

SMILES	Rpn11 block	CSN deneddyl inh	TPT1 inh	Xi reactivation	aDG glyco up	HNF4A DNA FP	TPT1 inh confirm	RNase T1 counter	Rpn11 inh conf	MMP-2 inh	Thrombin FP
Cc1ccccc1N=C1NC(=O)/C(=C/c2cccn2C)S1	54*	5	38*	0	0	22	28*	39*	40	5	44*
CC(=O)N(C)C[C@@H]1Oc2ncc(C#Cc3ccncc3)cc2C(=O)N([C@H](C)CO)C[C@H]1C	x	x	x	0	x	x	x	x	x	x	x
O=C(CCCN1C(=O)/C(=C\c2ccccc2)SC1=S)Nc1ccc(O)cc1C(=O)O	2	3	0	0	0	-3	x	x	x	x	x
COC(=O)c1c(C)cc(O)cc1O	2	3	0	x	0	-3	x	x	x	x	x
COC(=O)C(C)N1C(=O)S/C(=C\c2cc(C)n(-c3ccccn3)c2C)C1=O (stereo unspecified)	136*	1	-1	x	0	15	x	x	1	-25	1
C[C@H]1CN([C@@H](C)CO)C(=O)Cc2cc(NS(=O)(=O)c3ccccc3)ccc2O[C@@H]1CN(C)C(=O)Nc1ccc(F)cc1	x	x	x	0	x	x	x	x	x	x	x
CC=Cc1ccc2n(c1=O)C[C@H]1[C@H](CO)[C@@H](C(=O)NCc3ccccc3)N(Cc3cncnc3)[C@@H]21 (mixture of isomers)	x	x	x	0	x	x	x	x	x	x	x
CC1(C)Cc2c(c(N3CCOCC3)nc3sc4c(NCCN5CCOCC5)nnnc4c23)CS1	14	5	4	0	0	10	x	x	x	x	x
S=C(NCc1ccco1)N1CCN(c2nc(-c3ccc(Cl)cc3)cs2)CC1	8	8	1	0	1	10	x	x	x	x	x
COC(=O)c1sc2nc(CSc3ccc(Br)cc3)[nH]c(=O)c2c1C	76*	5	35*	7	0	12	26*	36*	50*	-20	-2
C(=N\NC1=Nc2cccc3cccc1c23)/c1cccnc1	70*	30	26*	0	0	40*	41*	56*	40*	-57	23
O=C(CN(C(=O)c1csnn1)c1ccc2c(c1)OCCO2)NCc1ccc(F)cc1	48*	0	-4	0	0	16	x	x	6	-6	-1
O=C1/C(=C/c2ccco2)SC(=S)N1CC1CCCO1 (stereo unspecified)	7	27	8	0	0	-2	x	x	x	x	x
O=C(N/N=C/c1sc(N2CCOCC2)nc1-c1ccccc1)c1cccc(S(=O)(=O)N2CCCC2)c1	71*	25	35*	0	0	43*	34*	43*	94*	12	69*
CN1CCc2nc(NC(=O)c3cccc(OC(F)F)c3)sc2C1	51*	13	60*	x	0	49*	26*	33*	-9	-6	-2
Cc1ccc(C(=O)O)cc1-c1ccc(C=C2C(=O)c3ccccc3C2=O)o1	99*	27	30*	0	0	-11	x	x	16	-43	7
CC(=O)N(C)C[C@H]1Oc2ccc(NC(=O)NC(C)C)cc2C(=O)N(C)C[C@H]1C	x	x	x	0	x	x	x	x	x	x	x
CCN1CCN(S(=O)(=O)c2ccc(C(=O)Nc3sc4c(c3C(N)=O)CCN(CC)C4)cc2)CC1	59*	16	96*	54*	0	28	115*	118*	2	-52	-2
O=C(COc1ccc(S(=O)(=O)N2CCCC2)cc1)N1CCN(c2ccccc2F)CC1	-4	-1	-5	0	0	0	x	x	x	x	x
CC[n+]1c(/C=C/Nc2ccccc2)oc2ccc(OC)cc21	57*	12	86*	0	1	30	95*	101*	45*	-26	32
COc1ccccc1NC(=O)/C(C#N)=C/c1ccncc1	1	2	0	0	0	2	x	x	x	x	x
CCC(=O)N1C[C@@H](C)[C@@H](OC)CN(C)C(=O)c2ccc(NC(=O)C3CCOCC3)cc2OC[C@H]1C	x	x	x	0	x	x	x	x	x	x	x
CC(C)C#Cc1ccc2c(c1)O[C@H](CN(C)Cc1ccncc1)[C@@H](C)CN([C@@H](C)CO)S2(=O)=O	x	x	x	0	x	x	x	x	x	x	x
CCc1nc(N)c(C#N)c(-c2ccc(F)cc2)c1C	6	-2	-5	x	0	-3	x	x	x	x	x
CCc1ccccc1NC(=O)NC1CC2CCC(C1)N2Cc1cccs1 (stereo unspecified)	-8	2	-3	x	0	4	x	x	x	x	x
SMILES	Rpn11 block	CSN deneddyl inh	TPT1 inh	Xi reactivation	aDG glyco up	HNF4A DNA FP	TPT1 inh confirm	RNase T1 counter	Rpn11 inh conf	MMP-2 inh	Thrombin FP
CSc1nsc(/C=C/Nc2ccc(F)cc2F)c1C#N	55*	31	54*	x	0	42*	72*	89*	-20	-13	-21
CC[n+]1ccc(/C=C2\Sc3ccccc3N2CCCS(=O)(=O)[O-])c2ccccc21	33*	1	31*	0	0	6	14	19	-3	-44	-12
Cc1c(C(=O)O)cccc1-n1c(C)cc(/C=N/Nc2ccc([N+](=O)[O-])cn2)c1C	56*	9	28*	0	0	6	47*	57*	23	-51	-3
COc1ccc(N=C2NC(=O)/C(=C\c3ccco3)S2)cc1	-19	23	3	0	0	-1	x	x	x	x	x
O=C(O)c1cc(-c2ccc(/C=C3\NC(=O)N(c4ccccc4)C3=O)o2)ccc1Cl	-3	24	-4	0	0	-18	x	x	x	x	x
O=[N+]([O-])c1ccc(N/N=C/c2cn(-c3ccccc3)nc2-c2ccccc2)cc1	48*	16	118*	x	-1	28	103*	111*	26	-20	10
C[C@H]1CN([C@@H](C)CO)C(=O)c2ccccc2-c2ccccc2CO[C@@H]1CN(C)C(=O)Nc1ccccc1C(F)(F)F	x	x	x	0	x	x	x	x	x	x	x
NS(=O)(=O)c1ccc(Nc2ccc([N+](=O)[O-])c3nonc23)cc1	56*	17	38*	0	0	30	48*	62*	45*	-71	34
